Laboratory results from ChEMBL document CHEMBL1154374, “Lipophilic 2,5-disubstituted pyrroles from the marine sponge Mycale sp. inhibit mitochondrial respiration and HIF-1 activation” (J Nat Prod, 2009).
The source made the active and inactive calls. No cut-off for these calls is given here.

Tests used:
[1] = target: T1, Hypoxia inducible factors; HIF-1-alpha, HIF-2-alpha (Homo sapiens, UniProt Q16665+Q99814); experiment: Inhibition of hypoxia-induced HIF1 activation in human T47D cells by pTK-HRE3-luciferase reporter gene assay; assay type: cell-based
Method in brief: (§1)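 T47D HIF-1 luciferase reporter under hypoxia (1% O2). Compounds supplied as 4 mM isopropanol stocks, final solvent under 0.75%. % inhibition = (1 − treated/induced light output) × 100. Concentration-response, one experiment in triplicate, mean ± SD.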

[2] = target: T1, Hypoxia inducible factors; HIF-1-alpha, HIF-2-alpha; experiment: Inhibition of hypoxia-induced HIF1 activation in human T47D cells at 30 uM by pTK-HRE3-luciferase reporter gene assay; assay type: cell-based; method in brief: as §1
[3] = (§2) Inhibition of electron transport protein complex 1 in human T47D cells assessed as decrease in oxygen consumption by mitochondrial respiration assay; assay type: cell-based
Method in brief: (§3)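 Oxygen consumption of intact T47D cells measured by an adapted isolated-mitochondria respiration method. Compounds tested at 1, 3, 10 and 30 μM. Three independent experiments, mean ± SD. One-way ANOVA with Bonferroni post hoc, p < 0.05.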

[4] = target: T1, Hypoxia inducible factors; HIF-1-alpha, HIF-2-alpha; experiment: Inhibition of 1,10-phenanthroline-induced HIF1 activation in human T47D cells at 10 uM by pTK-HRE3-luciferase reporter gene assay; assay type: cell-based
Method in brief: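 T47D HIF-1 luciferase reporter; activation induced with 1,10-phenanthroline (10 μM). Compounds supplied as 4 mM isopropanol stocks, final solvent under 0.75%. % inhibition = (1 − treated/induced light output) × 100. Concentration-response, one experiment in triplicate, mean ± SD.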

T47D [5] = experiment: Inhibition of hypoxia-induced increase in VEGF production in human T47D cells at 30 uM after 16 hrs by ELISA; assay type: functional
Method in brief: (§4)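 T47D cells held at 1% O2 for 16 h with compound at 10 or 30 μM. Secreted VEGF in conditioned medium measured by ELISA and normalized to total cell-lysate protein (micro BCA). One experiment in triplicate, mean ± SD. Compared with one-way ANOVA and Bonferroni post hoc.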

T47D [6] = experiment: Inhibition of hypoxia-induced increase in VEGF production in human T47D cells at 10 uM after 16 hrs by ELISA; assay type: functional, cell-based; method in brief: as §4
T47D [7] = experiment: as §2; assay type: cell-based; method in brief: as §3
T47D [8] = experiment: Inhibition of electron transport protein complex 1 in human T47D cells assessed as decrease in oxygen consumption at 10 uM by mitochondrial respiration assay; assay type: cell-based
Method in brief: (§5)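 Digitonin-permeabilized T47D cells, O2 consumption. Malate/pyruvate starts complex I respiration. Rotenone, then succinate (complex II substrate), then antimycin A, then TMPD/ascorbate (complex IV substrates) added sequentially. Rotenone and antimycin A from ethanol stocks, final 1 μM.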

T47D [9] = experiment: Inhibition of electron transport protein complex 2 in human T47D cells assessed as decrease in oxygen consumption at 10 uM in presence of succinate by mitochondrial respiration assay; assay type: cell-based; method in brief: as §5
T47D [10] = experiment: Inhibition of electron transport protein complex 3 in human T47D cells assessed as decrease in oxygen consumption at 10 uM in presence of succinate by mitochondrial respiration assay; assay type: cell-based; method in brief: as §5
T47D [11] = experiment: Inhibition of electron transport protein complex 4 in human T47D cells assessed as decrease in oxygen consumption at 10 uM in presence of succinate by mitochondrial respiration assay; assay type: cell-based; method in brief: as §5

Row | IC50 [1] | inhibition [2] | SMILES | also measured
1 | 20 µM |  | CC(C)CCCCCCCCCCCCc1ccc(C=O)[nH]1 | 
2 |  | < 50% | N#CCCCCCCCCCCCCCCCCCCCCc1ccc(C=O)[nH]1 | IC50 [3]: > 30 µM
3 |  | < 50% | CC(C)CCCCCCCCCCCCCc1ccc(C=O)[nH]1 | 
4 |  | < 50% | CC/C=C\C/C=C\C/C=C\CCCCCCCc1ccc(C=O)[nH]1 | 
5 |  | < 50% | CCCCCC/C=C\CCCCCCCCCc1ccc(C=O)[nH]1 | 
6 |  | < 50% | CCCCCCCCCCCCCCCCc1ccc(C=O)[nH]1 | 
7 |  | < 50% | CCCCCCCCCCCCCCCc1ccc(C=O)[nH]1 | 
8 |  | < 50% | N#CCCCCCC/C=C\CCCCCCCCCCCCCc1ccc(C=O)[nH]1 | 
9 |  | < 50% | N#CCCCCCCCCCCCCC/C=C\CCCCCCc1ccc(C=O)[nH]1 | 
10 |  | < 50% | N#CCCCCCCCCCCCCCC/C=C\CCCCCCc1ccc(C=O)[nH]1 | 
11 |  | < 50% | N#CCCCCCCCCCCCCCCCC/C=C\C/C=C\CCc1ccc(C=O)[nH]1 | 
12 |  | < 50% | N#CCCCCCCCCCCCCCCCCCCCc1ccc(C=O)[nH]1 | 
13 |  | < 50% | N#CCCCCCCCCCCCCCCCCCCc1ccc(C=O)[nH]1 | 
14 | 20 µM |  | CC/C=C\C/C=C\C/C=C\CCCCCCCCCCCc1ccc(C=O)[nH]1 [MYCALAZAL 3] | 
15 | 20 µM |  | CCCCCCCCCCCCCCc1ccc(C=O)[nH]1 [MYCALAZAL 14] | 
16 | 20 µM |  | CC(C)CCCCCCCCC/C=C\CCc1ccc(C=O)[nH]1 [MYCALAZAL 16] | 
17 | 20 µM |  | CC(C)CCCCC/C=C\CCCCCCc1ccc(C=O)[nH]1 [MYCALAZAL 17] | 
18 | 20 µM |  | CCC/C=C\C/C=C\CCCCCCCCCc1ccc(C=O)[nH]1 [MYCALAZAL 18] | 
19 | 20 µM |  | CC/C=C\C/C=C\C/C=C\CCCCCCCCCc1ccc(C=O)[nH]1 [MYCALAZAL 20] | 
20 | 10 µM |  | N#CCCCCCCCCCCCCCCCCCc1ccc(C=O)[nH]1 [MYCALENITRILE 1] | inhibition [4]: inactive
21 | 10 µM |  | N#CCCCC/C=C\C/C=C\CCCCCCCCCCCCCCc1ccc(C=O)[nH]1 [MYCALENITRILE 5] | inhibition [4]: inactive
22 | 8.6 µM |  | N#CCCCC/C=C\C/C=C\CCCCCCCCCCCCc1ccc(C=O)[nH]1 [MYCALENITRILE 7] | inhibition [4]: inactive; inhibition (T47D [5]): inactive; inhibition (T47D [6]): inactive; IC50 [3]: < 10 µM; Activity (T47D [7]): Dose-dependent effect; Activity (T47D [8]): Active; Activity (T47D [9]): inactive; Activity (T47D [10]): inactive; Activity (T47D [11]): inactive
23 | 10 µM |  | N#CCCCCCC/C=C\CCCCCCCCCCCc1ccc(C=O)[nH]1 [MYCALENITRILE 8] | inhibition [4]: inactive
24 |  | < 50% | N#CCCCCCC/C=C\CCCCCCCCCCCCCCCc1ccc(C=O)[nH]1 [MYCALENITRILE 10] | IC50 [3]: > 30 µM
25 | 10 µM |  | N#CCCCCCCCCCCCCCCCc1ccc(C=O)[nH]1 [MYCALENITRILE 13] | inhibition [4]: inactive
26 | 7.8 µM |  | N#CCCCC/C=C\C/C=C\CCCCCCCCCCc1ccc(C=O)[nH]1 [Mycalenitrile-6] | inhibition [4]: inactive; inhibition at 30 µM (T47D [5]): 50%; IC50 [3]: < 10 µM; Activity (T47D [7]): Dose-dependent effect; Activity (T47D [8]): Active; Activity (T47D [9]): inactive; Activity (T47D [10]): inactive; Activity (T47D [11]): inactive
